According to the M2OR odorant receptor database:

What was measured:
Settings in all cases: stereoisomer not certain
UniProt Q8VFP5 = target: T1, UniProt Q8VFP5
T1 sequence (whole entry): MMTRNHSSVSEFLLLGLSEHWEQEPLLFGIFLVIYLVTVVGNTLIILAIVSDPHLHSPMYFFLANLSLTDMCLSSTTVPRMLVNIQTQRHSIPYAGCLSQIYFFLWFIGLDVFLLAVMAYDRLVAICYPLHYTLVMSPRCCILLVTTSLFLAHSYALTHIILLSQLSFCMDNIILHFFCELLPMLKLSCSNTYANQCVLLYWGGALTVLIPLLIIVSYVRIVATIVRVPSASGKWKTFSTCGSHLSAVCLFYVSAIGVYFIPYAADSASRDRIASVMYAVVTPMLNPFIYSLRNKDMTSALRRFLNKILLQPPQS
Method in brief: (§1)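 Assay methods differ from source to source, frequently being transient luciferase assays in mammalian cell lines. For each receptor–molecule pair, the label responsive (active) applies when the original authors judged the measured signal statistically different from baseline, and non-responsive (inactive) applies otherwise.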

UniProt Q8VG01 = target: T2, UniProt Q8VG01
T2 sequence (whole entry): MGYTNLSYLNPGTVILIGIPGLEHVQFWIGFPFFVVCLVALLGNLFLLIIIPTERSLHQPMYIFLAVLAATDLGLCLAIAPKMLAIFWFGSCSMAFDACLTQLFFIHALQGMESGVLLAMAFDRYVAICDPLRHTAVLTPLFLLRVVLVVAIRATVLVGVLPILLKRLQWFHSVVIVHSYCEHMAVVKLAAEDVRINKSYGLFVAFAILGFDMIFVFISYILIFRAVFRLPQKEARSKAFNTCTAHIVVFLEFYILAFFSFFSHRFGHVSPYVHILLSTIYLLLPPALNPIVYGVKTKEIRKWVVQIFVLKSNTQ
Method in brief: as §1

UniProt Q8VG27 = target: T3, UniProt Q8VG27
T3 sequence (whole entry): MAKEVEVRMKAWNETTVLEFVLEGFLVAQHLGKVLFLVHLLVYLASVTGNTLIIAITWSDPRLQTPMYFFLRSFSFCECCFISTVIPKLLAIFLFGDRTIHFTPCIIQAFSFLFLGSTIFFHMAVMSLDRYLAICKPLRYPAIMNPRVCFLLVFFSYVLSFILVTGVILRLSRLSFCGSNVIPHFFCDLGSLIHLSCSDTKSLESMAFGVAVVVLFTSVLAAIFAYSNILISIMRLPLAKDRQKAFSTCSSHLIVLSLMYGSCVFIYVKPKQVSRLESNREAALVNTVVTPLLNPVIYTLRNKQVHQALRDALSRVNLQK
Method in brief: as §1

UniProt Q8VG53 = target: T4, UniProt Q8VG53
T4 sequence (whole entry): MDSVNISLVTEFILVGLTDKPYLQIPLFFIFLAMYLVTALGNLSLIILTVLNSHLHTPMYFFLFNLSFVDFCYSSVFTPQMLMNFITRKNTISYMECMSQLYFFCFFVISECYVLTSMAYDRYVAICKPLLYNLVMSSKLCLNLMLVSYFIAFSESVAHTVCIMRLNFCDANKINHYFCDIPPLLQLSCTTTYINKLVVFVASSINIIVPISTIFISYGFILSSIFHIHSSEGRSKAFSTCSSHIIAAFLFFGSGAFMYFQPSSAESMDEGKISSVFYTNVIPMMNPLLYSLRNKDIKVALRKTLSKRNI
Method in brief: as §1

UniProt Q8VG64 = target: T5, UniProt Q8VG64
T5 sequence (whole entry): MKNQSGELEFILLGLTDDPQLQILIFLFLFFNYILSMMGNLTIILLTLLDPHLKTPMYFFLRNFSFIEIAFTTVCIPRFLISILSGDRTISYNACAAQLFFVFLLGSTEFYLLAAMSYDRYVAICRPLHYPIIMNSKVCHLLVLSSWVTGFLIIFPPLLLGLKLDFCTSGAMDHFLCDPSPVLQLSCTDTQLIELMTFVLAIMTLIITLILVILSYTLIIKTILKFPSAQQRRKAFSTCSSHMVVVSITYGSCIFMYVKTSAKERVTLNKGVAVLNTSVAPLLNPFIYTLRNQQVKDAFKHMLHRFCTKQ
Method in brief: as §1

UniProt Q8VGB9 = target: T6, UniProt Q8VGB9
T6 sequence (whole entry): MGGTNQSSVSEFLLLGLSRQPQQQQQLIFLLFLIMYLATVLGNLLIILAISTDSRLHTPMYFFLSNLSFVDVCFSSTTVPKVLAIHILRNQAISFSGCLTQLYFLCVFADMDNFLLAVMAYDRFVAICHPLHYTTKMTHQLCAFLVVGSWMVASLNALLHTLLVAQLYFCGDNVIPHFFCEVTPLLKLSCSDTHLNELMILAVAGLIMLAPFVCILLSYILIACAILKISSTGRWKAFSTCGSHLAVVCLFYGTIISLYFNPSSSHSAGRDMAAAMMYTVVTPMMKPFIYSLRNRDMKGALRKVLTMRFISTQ
Method in brief: as §1

UniProt Q8VFQ6 = target: UniProt Q8VFQ6
Method in brief: as §1

UniProt Q8VFV2 = target: UniProt Q8VFV2
Method in brief: as §1

UniProt Q8VFV3 = target: UniProt Q8VFV3
Method in brief: as §1

UniProt Q8VFV8 = target: UniProt Q8VFV8
Method in brief: as §1

UniProt Q8VFW7 = target: UniProt Q8VFW7
Method in brief: as §1

UniProt Q8VG74 = target: UniProt Q8VG74
Method in brief: as §1

UniProt Q8VGA9 = target: UniProt Q8VGA9
Method in brief: as §1

Measured: odorant receptor agonist call

Chain of UniProt Q8VFV2 (Q8VFV2 as listed by the source): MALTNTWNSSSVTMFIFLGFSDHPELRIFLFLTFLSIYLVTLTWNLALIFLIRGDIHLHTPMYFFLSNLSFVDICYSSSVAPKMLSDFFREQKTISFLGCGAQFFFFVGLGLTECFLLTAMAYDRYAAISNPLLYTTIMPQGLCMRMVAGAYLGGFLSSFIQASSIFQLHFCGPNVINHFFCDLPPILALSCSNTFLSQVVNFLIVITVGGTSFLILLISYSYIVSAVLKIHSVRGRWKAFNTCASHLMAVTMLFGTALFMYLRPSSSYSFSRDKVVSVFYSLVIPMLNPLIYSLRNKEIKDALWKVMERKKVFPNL
Chain of UniProt Q8VFV3 (Q8VFV3 as listed by the source): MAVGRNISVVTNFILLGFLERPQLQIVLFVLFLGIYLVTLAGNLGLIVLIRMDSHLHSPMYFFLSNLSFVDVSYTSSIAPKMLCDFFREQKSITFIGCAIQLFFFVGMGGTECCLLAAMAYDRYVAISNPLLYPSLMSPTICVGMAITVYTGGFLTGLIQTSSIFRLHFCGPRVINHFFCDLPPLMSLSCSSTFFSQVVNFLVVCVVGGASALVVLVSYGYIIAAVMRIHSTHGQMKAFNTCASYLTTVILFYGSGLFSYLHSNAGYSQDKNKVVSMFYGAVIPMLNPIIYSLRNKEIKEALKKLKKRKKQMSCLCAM
Chain of UniProt Q8VG74 (Q8VG74 as listed by the source): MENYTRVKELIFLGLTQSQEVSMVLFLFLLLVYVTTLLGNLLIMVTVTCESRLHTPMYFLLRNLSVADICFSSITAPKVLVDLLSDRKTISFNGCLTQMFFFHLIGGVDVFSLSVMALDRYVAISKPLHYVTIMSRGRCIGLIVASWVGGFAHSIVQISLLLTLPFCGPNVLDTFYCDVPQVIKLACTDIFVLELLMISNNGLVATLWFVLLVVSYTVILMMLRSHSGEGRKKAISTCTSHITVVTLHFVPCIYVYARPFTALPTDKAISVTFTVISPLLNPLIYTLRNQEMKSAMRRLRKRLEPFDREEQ
Chain of UniProt Q8VGA9 (Q8VGA9 as listed by the source): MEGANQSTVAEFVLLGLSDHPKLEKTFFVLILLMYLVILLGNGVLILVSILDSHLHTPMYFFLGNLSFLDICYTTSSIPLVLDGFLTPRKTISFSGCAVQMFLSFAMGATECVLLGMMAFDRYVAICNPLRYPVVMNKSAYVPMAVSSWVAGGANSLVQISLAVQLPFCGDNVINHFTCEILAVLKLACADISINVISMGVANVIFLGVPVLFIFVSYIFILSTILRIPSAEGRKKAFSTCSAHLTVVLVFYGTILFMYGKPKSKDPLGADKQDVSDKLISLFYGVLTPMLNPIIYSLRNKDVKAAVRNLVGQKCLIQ
Chain of UniProt Q8VFV8 (Q8VFV8 as listed by the source): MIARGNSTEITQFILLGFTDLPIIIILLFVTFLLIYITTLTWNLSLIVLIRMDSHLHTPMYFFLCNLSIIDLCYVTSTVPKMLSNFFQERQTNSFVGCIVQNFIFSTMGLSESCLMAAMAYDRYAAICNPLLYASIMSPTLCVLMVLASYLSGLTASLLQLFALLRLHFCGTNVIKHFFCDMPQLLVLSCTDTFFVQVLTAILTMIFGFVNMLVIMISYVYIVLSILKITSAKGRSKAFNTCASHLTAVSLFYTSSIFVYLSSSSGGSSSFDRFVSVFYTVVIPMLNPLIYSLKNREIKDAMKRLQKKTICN
Chain of UniProt Q8VFW7 (Q8VFW7 as listed by the source): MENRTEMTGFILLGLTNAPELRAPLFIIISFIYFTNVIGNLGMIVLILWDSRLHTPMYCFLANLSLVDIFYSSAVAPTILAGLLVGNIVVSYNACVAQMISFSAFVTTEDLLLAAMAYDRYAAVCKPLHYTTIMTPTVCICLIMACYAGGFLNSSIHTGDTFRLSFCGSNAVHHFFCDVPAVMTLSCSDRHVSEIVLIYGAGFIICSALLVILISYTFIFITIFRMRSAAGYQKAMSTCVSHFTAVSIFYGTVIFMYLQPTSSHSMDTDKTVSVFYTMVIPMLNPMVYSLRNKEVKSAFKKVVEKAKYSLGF
Chain of UniProt Q8VFQ6 (Q8VFQ6 as listed by the source): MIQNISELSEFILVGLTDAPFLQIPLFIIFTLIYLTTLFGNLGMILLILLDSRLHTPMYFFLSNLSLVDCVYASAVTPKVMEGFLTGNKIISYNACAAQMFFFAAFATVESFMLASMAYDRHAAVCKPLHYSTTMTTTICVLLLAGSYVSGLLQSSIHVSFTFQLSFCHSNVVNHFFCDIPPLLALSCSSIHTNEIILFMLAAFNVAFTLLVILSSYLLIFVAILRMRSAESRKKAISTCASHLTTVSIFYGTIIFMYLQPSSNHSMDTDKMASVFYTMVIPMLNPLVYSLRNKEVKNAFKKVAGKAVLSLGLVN

C1CCOC1
inactive: UniProt Q8VFP5 | UniProt Q8VG01 | UniProt Q8VG27 | UniProt Q8VG53 | UniProt Q8VG64 | UniProt Q8VGB9

CCCCCCCCOC=O
inactive: UniProt Q8VFP5 | UniProt Q8VG01 | UniProt Q8VG27 | UniProt Q8VG53 | UniProt Q8VG64 | UniProt Q8VGB9

CCCCCCC(=O)OCCCC
active: UniProt Q8VG01
inactive: UniProt Q8VFP5 | UniProt Q8VG27 | UniProt Q8VG53 | UniProt Q8VG64 | UniProt Q8VGB9

CCCCCCCCC=CC=O
inactive: UniProt Q8VFP5 | UniProt Q8VG01 | UniProt Q8VG27 | UniProt Q8VG53 | UniProt Q8VG64 | UniProt Q8VGB9

CCc1occc(=O)c1O
inactive: UniProt Q8VFP5 | UniProt Q8VG01 | UniProt Q8VG27 | UniProt Q8VG53 | UniProt Q8VG64 | UniProt Q8VGB9

C=CC(=C)CCC=C(C)C
inactive: UniProt Q8VFP5 | UniProt Q8VG01 | UniProt Q8VG27 | UniProt Q8VG53 | UniProt Q8VG64 | UniProt Q8VGB9

CC(=O)OCCc1ccccc1
inactive: UniProt Q8VFP5 | UniProt Q8VG01 | UniProt Q8VG27 | UniProt Q8VG53 | UniProt Q8VG64 | UniProt Q8VGB9

C=CC(=O)CCCCC
inactive: UniProt Q8VFP5 | UniProt Q8VG01 | UniProt Q8VG27 | UniProt Q8VG53 | UniProt Q8VG64 | UniProt Q8VGB9

Cc1ccc(OC(=O)C(C)C)cc1
inactive: UniProt Q8VFP5 | UniProt Q8VG01 | UniProt Q8VG27 | UniProt Q8VG53 | UniProt Q8VG64 | UniProt Q8VGB9

CCCCCOC(=O)CCC
inactive: UniProt Q8VFP5 | UniProt Q8VG01 | UniProt Q8VG27 | UniProt Q8VG53 | UniProt Q8VG64 | UniProt Q8VGB9

Cc1ccc(C(C)C)c(O)c1
inactive: UniProt Q8VFP5 | UniProt Q8VG01 | UniProt Q8VG27 | UniProt Q8VG53 | UniProt Q8VG64 | UniProt Q8VGB9

CCCCCC(C)O (stereo not drawn)
inactive: UniProt Q8VFP5 | UniProt Q8VG01 | UniProt Q8VG27 | UniProt Q8VG53 | UniProt Q8VG64 | UniProt Q8VGB9

C=CC(C)=CCC=C(C)CCC=C(C)C
inactive: UniProt Q8VFP5 | UniProt Q8VG01 | UniProt Q8VG27 | UniProt Q8VG53 | UniProt Q8VG64 | UniProt Q8VGB9

CC(=O)C1(C)CC2=C(CCCC2(C)C)CC1C (stereo not drawn)
inactive: UniProt Q8VFP5 | UniProt Q8VG01 | UniProt Q8VG27 | UniProt Q8VG53 | UniProt Q8VG64 | UniProt Q8VGB9

C=C(C)C1CCC2(C)OC2C1 (stereo not drawn)
inactive: UniProt Q8VFP5 | UniProt Q8VG01 | UniProt Q8VG27 | UniProt Q8VG53 | UniProt Q8VG64 | UniProt Q8VGB9

Cc1occc1SSc1ccoc1C
inactive: UniProt Q8VFP5 | UniProt Q8VG01 | UniProt Q8VG27 | UniProt Q8VG53 | UniProt Q8VG64 | UniProt Q8VGB9

O=c1ccc2ccccc2o1
inactive: UniProt Q8VFQ6

CC1CCCCCCCCCCCCC(=O)C1 (stereo not drawn)
inactive: UniProt Q8VFV2 | UniProt Q8VFV3 | UniProt Q8VFV8 | UniProt Q8VFW7 | UniProt Q8VG74 | UniProt Q8VGA9
